The text below walks through data of paper PMC3515842 (Journal of medicinal chemistry, 2012).

By Papp is commonly meant a coefficient for how fast a substance crosses the barrier. Lower therefore signals slow passage. In general, inhibition refers to the share of the control response that was lost under treatment.

Series [1] addresses T1, APE1 (Homo sapiens, UniProt P27695). Put plainly: fluorescence-based qHTS assay of APE1 endonuclease activity. The class given is biochemical. The note with it: for less activity than the corresponding amide analog (4): relative to 4. In general terms: Quantitative high-throughput screening tests each substance at several concentrations.
A further series is described as follows: Caco-2 permeability. The format is in vitro ADME. The note with it: human, Caco-2, pH 7.4.
Series [2] in a line: in vivo PK analysis, IP administration. To be noted: IP 30 mg/kg, CD1 mice, 24 hour observation.
In series [3] the target is T1, APE1. Put plainly: enzyme kinetic studies of APE1 incision. The class given is biochemical. The note with it: for KM increase: 5, 10 or 20 µM inhibitor; for mode of inhibition: Lineweaver-Burk analysis; for kcat decrease: only at the high inhibitor concentration.
Another series has as its system HeLa cells. Put plainly: MMS and TMZ potentiation / HeLa cell viability assay. The class given is cell-based, human. To be noted: for IC50: Homo sapiens, read-out: 50% reduction in cell viability as a single agent; for IC50 / concentration of optimal synergy with MMS and TMZ: 24 h; for potentiation of cytotoxic effects of MMS and TMZ / concentration of optimal synergy with MMS and TMZ: MMS 0.4 mM or TMZ 1 mM. The procedure, abridged: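 HeLa cells in DMEM with 10% FBS, seeded at 6K/well and left overnight to attach. Medium was then replaced with fresh medium holding serial dilutions of test compound (5–30 µM), with or without MMS (0.4 mM) or TMZ (1 mM), for 24 h. Viability was read by CellTiter Glo luminescence after 30 min at room temperature, as percent of DMSO control, normalized to 100% per alkylating agent without compound.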

The next series deals with APE1-DNA complex (Homo sapiens, UniProt P27695). Put plainly: electrophoretic mobility shift assay. The note with it: protein pre-treated with 30 µM inhibitor. The format is binding. Put shortly: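 Recombinant wild-type APE1 (10 ng, ~28 nM) was preincubated 10 min on ice with test compound (1, 3, 10, 30, 100 µM) or 1% DMSO. 32P AP-DNA (100 fmol, 10 nM) was added for 5 min on ice. Complex and free DNA were separated on native 8% PAGE (2 h, 120 V); percent DNA bound was read by phosphorimager.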
Sequence of APE1-DNA complex (P27695 whole entry, one chain of several): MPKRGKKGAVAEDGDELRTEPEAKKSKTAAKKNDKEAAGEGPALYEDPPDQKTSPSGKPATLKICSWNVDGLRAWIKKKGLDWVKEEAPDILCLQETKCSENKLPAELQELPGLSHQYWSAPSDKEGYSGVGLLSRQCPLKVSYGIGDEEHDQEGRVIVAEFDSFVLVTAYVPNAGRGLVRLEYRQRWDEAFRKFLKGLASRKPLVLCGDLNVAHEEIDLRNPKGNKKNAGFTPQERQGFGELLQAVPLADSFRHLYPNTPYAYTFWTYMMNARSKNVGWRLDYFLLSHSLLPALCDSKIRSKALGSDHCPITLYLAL
For orientation: A gel shift assay detects complexes by their altered migration in electrophoresis.

Series [4] addresses total AP site incision activity of HeLa whole cell extract (APE1) (Homo sapiens, UniProt P27695). Put plainly: HeLa whole cell extract incision assay. The class given is biochemical. The note with it: for inhibition at 100 µM: read-out: inhibition of the incision activity of HeLa extracts.
The next series has as its target CYP3A4 (Homo sapiens, UniProt P08684). Put plainly: CYP3A4 inhibition. The format is in vitro ADME.

T1 sequence (P27695 whole entry): as the sequence (P27695 whole entry, one chain of several) above
Sequence of total AP site incision activity of HeLa whole cell extract (APE1) (P27695 whole entry): as the sequence (P27695 whole entry, one chain of several) above
Sequence of CYP3A4 (P08684 whole entry, species assumed): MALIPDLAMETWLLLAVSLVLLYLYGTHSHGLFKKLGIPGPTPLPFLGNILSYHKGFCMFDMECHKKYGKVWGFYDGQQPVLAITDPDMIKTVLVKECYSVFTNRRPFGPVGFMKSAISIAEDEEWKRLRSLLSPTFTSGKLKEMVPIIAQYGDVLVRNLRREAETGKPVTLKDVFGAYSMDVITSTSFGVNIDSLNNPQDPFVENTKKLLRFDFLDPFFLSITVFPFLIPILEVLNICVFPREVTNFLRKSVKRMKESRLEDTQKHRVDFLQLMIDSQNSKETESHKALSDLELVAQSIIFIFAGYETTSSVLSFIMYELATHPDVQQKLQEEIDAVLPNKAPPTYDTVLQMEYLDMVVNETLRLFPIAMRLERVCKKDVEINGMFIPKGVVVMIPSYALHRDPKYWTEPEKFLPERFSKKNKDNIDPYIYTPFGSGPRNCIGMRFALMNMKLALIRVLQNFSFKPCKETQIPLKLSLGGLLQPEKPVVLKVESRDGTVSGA

`COC(=O)c1sc2c(c1-c1nc3ccccc3s1)CCNC2` [Compound 41]: the “activity against APE1 in the qHTS assay, in words” value (“activity against APE1” below) on APE1 [1] was “complete loss of activity”.
The same measure, in the same setting: with `O=C(CCc1ccccc1)Nc1sc2c(c1-c1nc3ccccc3s1)CCNC2` [Compound 30] the entry was “inactive”.
Take `CC(=O)Nc1sc2c(c1-c1nc3ccccc3s1)CCSC2` [Compound 48]: the “activity against APE1” value on APE1 [1] is given as “still active against APE1, albeit only at the highest concentration”.
Take `CC(=O)Nc1sc2c(c1-c1cc3ccccc3s1)CCNC2` [Compound 15]: the “activity against APE1” value at APE1 [1] is reported as “greatly diminished activity”.
`CC(=O)Nc1sc2c(c1-c1nc3ccccc3s1)CNC2` [Compound 52, N-(3-(benzo[d]thiazol-2-yl)-5,6-dihydro-4H-thieno[2,3-c]pyrrol-2-yl)acetamide] registered a Papp in the series “Caco-2 permeability” of 680 ×10⁻⁶ cm/s. Also, the IC50 against APE1 [1] amounted to 3.1 µM. In series [2], the tolerability entry is recorded as “well tolerated by the animals, with no adverse effects noted”. Also, at APE1 [3], the KM increase entry is recorded as “up to 10 fold”, the mode of inhibition entry was “competitive inhibitors” and the kcat decrease result is given as “less than 6 fold”. Besides, in the series on HeLa cells, the IC50 was approximately 30 µM; the “potentiation of cytotoxic effects of MMS and TMZ” value is given as “greatly potentiated”; the “concentration of optimal synergy with MMS and TMZ” value was 10 to 15 µM. Further, the APE1-DNA binary complex entry on APE1-DNA complex is “essentially absent”. For the same molecule, the “inhibition of HeLa whole cell extract AP site incision” value in series [4] (10 µM inhibitor) is given as “almost complete inhibition”. Moreover, the inhibition at 100 µM in series [4] is approximately 100%.
Turning to `Cc1nnc(Nc2sc3c(c2-c2nc4ccccc4s2)CCNC3)o1` [Compound 45], on APE1 [1], the “activity against APE1” value is “modest activity” and the “less activity than the corresponding amide analog (4)” value was “approximately 8 fold”.
Regarding `CC(=O)Nc1sc2c(c1-c1nc3ccccc3s1)CCNC2` [Compound 4], the inhibition at 100 µM in series [4] is approximately 100%.
The same measure, in the same setting: with `CC(=O)Nc1sc2c(c1-c1nc3ccccc3s1)CCN(C(C)C)CC2` [Compound 55] the figure was approximately 100%.
On to `CC(=O)Nc1sc2c(c1-c1nc(-c3ccccc3)cs1)CCN(C(C)C)C2` [Compound 24], for which the “activity against APE1” value on APE1 [1] is recorded as “activity comparable to the lead compound”.
With `CC(=O)Nc1sc2c(c1-c1nc3ccccc3s1)CCN(C(C)=O)C2` [Compound 8], the “activity against APE1” value on APE1 [1] is “significant loss of activity”.
The same measure, in the same setting: the same measure for `CC(=O)Nc1sc2cnccc2c1-c1nc2ccccc2s1` [Compound 50]: “completely inactive”.
Still for that read-out and setting: with `CC(=O)Nc1sc2c(c1-c1cc3ccccc3o1)CCNC2` [Compound 17] the entry was “greatly diminished activity”; with `CC(=O)Nc1sc2c(c1-c1nc3ccccc3s1)CNCC2` [Compound 53], “only modest efficacy”; with `O=C(O)c1sc2c(c1-c1nc3ccccc3s1)CCNC2` [Compound 42], “complete loss of activity”.
For the molecule `CC(=O)Nc1sc2c(c1-c1nc3ccccc3o1)CCN(C(C)C)C2` [Compound 23], at APE1 [1] (relative to lead compound 3), the loss in activity is listed as 10 fold.
Regarding `CC(=O)Nc1sc2c(c1-c1ccco1)CCNC2` [Compound 13], the “activity against APE1” value at APE1 [1] was “greatly diminished activity”.
On the same count and under the same terms, with `CC(=O)Nc1sc2c(c1-c1nc3ccccc3s1)CCOC2` [Compound 47] the entry was “still active against APE1, albeit only at the highest concentration”.
The same measure, in the same setting: with `CC(=O)Nc1sc2c(c1-c1nccs1)CCNC2` [Compound 20] the entry was “greatly diminished activity”; with `Cc1noc(-c2sc3c(c2-c2nc4ccccc4s2)CCNC3)n1` [Compound 44], “completely inactive”; with `CC(=O)Nc1sc2c(c1-c1nc3ccccc3s1)CCN(C(=O)OC(C)(C)C)C2` [Compound 5], “significant loss of activity”.
Still for that read-out and setting: the same measure for `CC(=O)Nc1sc2c(c1-c1ncco1)CCNC2` [Compound 19]: “greatly diminished activity”.
For `Cc1noc(Nc2sc3c(c2-c2nc4ccccc4s2)CCNC3)n1` [Compound 46], on APE1 [1], the “activity against APE1” value was “modest activity” and the “less activity than the corresponding amide analog (4)” value is reported as “approximately 8 fold”.
Turning to `CC(=O)Nc1sc2c(c1-c1cccs1)CCNC2` [Compound 14], the “activity against APE1” value at APE1 [1] is “greatly diminished activity”.
`CC(=O)Nc1sc2c(c1-c1nc3ccccc3s1)CCN(C(C)C)C2` [Compound 3, N-(3-(benzo[d]thiazol-2-yl)-6-isopropyl-4,5,6,7-tetrahydrothieno[2,3-c]pyridin-2-yl)acetamide] yielded a Papp in the series “Caco-2 permeability” of 500 ×10⁻⁶ cm/s. In series [2], the tolerability entry is recorded as “well tolerated by the animals, with no adverse effects noted”. Moreover, at CYP3A4, the “CYP3A4 (inh. @ 10 µM)” value was found to be 53%. Further, at APE1 [3], the KM increase is reported as not above 4 fold, the mode of inhibition entry is listed as “competitive inhibitors” and the kcat decrease result is recorded as “less than 6 fold”. In addition, in the series on HeLa cells, the IC50 was approximately 15 µM; the “potentiation of cytotoxic effects of MMS and TMZ” value is given as “greatly potentiated”; the “concentration of optimal synergy with MMS and TMZ” value lay in the range of 5 to 10 µM. For the same molecule, on APE1-DNA complex, the APE1-DNA binary complex entry is “essentially absent”. For the same molecule, the inhibition at 100 µM in series [4] was approximately 100%.
As to `Cc1nnc(-c2sc3c(c2-c2nc4ccccc4s2)CCNC3)o1` [Compound 43], the “activity against APE1” value on APE1 [1] is “completely inactive”.
On the same count and under the same terms, with `CC(C)(C)C(=O)Nc1sc2c(c1-c1nc3ccccc3s1)CCNC2` [Compound 26] the entry was “inactive”.
